We go through 36 sequences from the array DNA melting data of Ke et al. (doi:10.1101/2024.01.08.574731).

A short description of series [1]: folding enthalpy; higher = less favourable; fluorescence melt of hairpins on a sequencing array, two-state fit. Particulars: sodium 0.088 M. An outline of the steps: (§1)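 To match UV melts, fitted temperatures were raised by 9.35 °C. These fits were bootstrapped two-state models that gave melting temperature and folding enthalpy, combined by inverse variance over four replicates. The input was normalised Cy3 fluorescence of library hairpins with annealed Cy3 and quencher oligos on a sequenced MiSeq flow cell, imaged in 50 mM Na-HEPES pH 8.0, 25 mM NaCl in 2.5 °C steps up to 60 °C.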

A short description of series [2]: melting temperature; fluorescence melt of hairpins on a sequencing array, two-state fit, raised by 9.35 °C to match UV melts. The note with it: sodium 0.088 M. An outline of the steps: as §1

For GCCATTCGAAAGAAGGC (((.(((....)))))), the folding enthalpy in series [1] is -25.6 kcal/mol. Moreover, the Tm in series [2] worked out at 48.1 °C.

For GCCATTCGAAAGAAGGGC (((.(((....))).))), the folding enthalpy in series [1] is -41 kcal/mol. Moreover, the Tm in series [2] amounted to 59.4 °C.

Turning to GCCATTGGAAACAGTGGC ((((.((....)).)))), in series [1], the folding enthalpy was -45.3 kcal/mol. In addition, in series [2], the Tm was found to be 50.7 °C.

In the case of GCCCACACGAAAGTGGGC (((..(((....)))))), the folding enthalpy in series [1] is -26.4 kcal/mol. Moreover, the Tm in series [2] worked out at 68 °C.

Turning to GCCCACCGAAAGGTCGGC (((.(((....))).))), the folding enthalpy in series [1] is -40.4 kcal/mol. In series [2], the Tm turned out to be 53.5 °C.

On to GCCCACCGAAAGGTTGGC (((.(((....))).))), for which the folding enthalpy in series [1] is -42.5 kcal/mol. Moreover, in series [2], the Tm amounted to 55.3 °C.

As to GCCCACGAAAGTGCCGGC ((((((....)))..))), the folding enthalpy in series [1] is -16.1 kcal/mol. The Tm in series [2] amounted to 46.6 °C.

For GCCCACGAAAGTGCGGC ((((((....))).))), in series [1], the folding enthalpy was -29.5 kcal/mol. In series [2], the Tm was 63.3 °C.

On to GCCCACGAAAGTGGAGGC ((((((....)))..))), for which the folding enthalpy in series [1] was -15.5 kcal/mol. Moreover, the Tm in series [2] was found to be 52.5 °C.

For the sequence GCCCACGCGAAAGCGGGC (((..(((....)))))), the folding enthalpy in series [1] is -11.9 kcal/mol. For the same sequence, the Tm in series [2] was determined as 61.8 °C.

As to GCCCACGGAAACGCAGGC (((..((....))..))), the folding enthalpy in series [1] was -17.8 kcal/mol. Moreover, in series [2], the Tm was found to be 39.6 °C.

As for GCCCACGGAAACGCGAGC ((.(.((....)).).)), the folding enthalpy in series [1] was -14.7 kcal/mol. In addition, the Tm in series [2] amounted to 28 °C.

With GCCCACGGAAACGTAGGC (((.(((....))).))), in series [1], the folding enthalpy is -30.6 kcal/mol. Further, in series [2], the Tm came out at 48.4 °C.

Take GCCCAGCGAAAGCAGAGC ((.(.((....)).).)): in series [1], the folding enthalpy is -10.9 kcal/mol. The Tm in series [2] was found to be 41.2 °C.

In the case of GCCCAGCGAAAGCCGCGC ((.(.((....)).).)), the folding enthalpy in series [1] is -10.1 kcal/mol. Besides, the Tm in series [2] was 45.7 °C.

Consider GCCCAGCGAAAGCGGCGC ((.(.((....)).).)), for which, in series [1], the folding enthalpy is -17 kcal/mol. Further, the Tm in series [2] came to 64.5 °C.

Regarding GCCCAGGGAAACCCAGGC (((..((....))..))), in series [1], the folding enthalpy is -25.6 kcal/mol. The Tm in series [2] amounted to 44.4 °C.

For GCCCAGGGAAACCCGAGC ((.(.((....)).).)), the folding enthalpy in series [1] was -6.87 kcal/mol. Moreover, in series [2], the Tm amounted to 28.3 °C.

For GCCCAGGGAAACCCGGAC (.((.((....)).)).), the folding enthalpy in series [1] is -4.63 kcal/mol. In series [2], the Tm came out at 28.6 °C.

In the case of GCCCATCGAAAGATTGGC (((.(((....))).))), the folding enthalpy in series [1] is -27.3 kcal/mol. For the same sequence, the Tm in series [2] was 47.8 °C.

GCCCATGCGAAAGCAGGC (((..(((....)))))): the folding enthalpy in series [1] is -13.8 kcal/mol. Besides, the Tm in series [2] is 50.8 °C.

For GCCCATTCGAAAGAAGGC (((..(((....)))))), the folding enthalpy in series [1] is -15.8 kcal/mol. For the same sequence, the Tm in series [2] was 33 °C.

On to GCCCCACGAAAGTGGGC (((.(((....)))))), for which, in series [1], the folding enthalpy is -10.9 kcal/mol. Also, the Tm in series [2] worked out at 65.5 °C.

In the case of GCCCCAGGAAACCGAGGC (((.(.(....).).))), the folding enthalpy in series [1] is -16.3 kcal/mol. Also, the Tm in series [2] stood at 32.6 °C.

As to GCCCCAGGAAACTGGGAC (.(((((....))))).), the folding enthalpy in series [1] is -15.6 kcal/mol. Further, in series [2], the Tm is 46.1 °C.

Regarding GCCCCATCGAAAGATGGC (((..(((....)))))), the folding enthalpy in series [1] was -7.75 kcal/mol. In addition, the Tm in series [2] was found to be 37.9 °C.

As to GCCCCCGAAAGGGCTGGC ((((((....)))..))), the folding enthalpy in series [1] was -16.2 kcal/mol. The Tm in series [2] is 61.8 °C.

Consider GCCCCCGAAAGGGTAGGC ((((((....)))..))), for which the folding enthalpy in series [1] is -23.3 kcal/mol. Further, the Tm in series [2] came out at 55.9 °C.

In the case of GCCCCCGAAAGGGTGGGC ((((((....)))..))), the folding enthalpy in series [1] was -27.8 kcal/mol. For the same sequence, in series [2], the Tm is 63.2 °C.

On to GCCCCCGCGAAAGCGGGC (((..(((....)))))), for which the folding enthalpy in series [1] is -4.3 kcal/mol. Moreover, the Tm in series [2] was determined as 34.8 °C.

For GCCCCGCGAAAGCACGGC (((..((....))..))), the folding enthalpy in series [1] was -18.3 kcal/mol. Moreover, in series [2], the Tm stood at 41.6 °C.

For GCCCCGCGAAAGCCGAGC ((.(.((....)).).)), in series [1], the folding enthalpy is -11.3 kcal/mol. Moreover, the Tm in series [2] came out at 32.1 °C.

GCCCCGCGAAAGCCGTGC ((.(.((....)).).)): the folding enthalpy in series [1] was -15.5 kcal/mol. Moreover, the Tm in series [2] amounted to 27.7 °C.

Consider GCCCCGCGAAAGCGCAGC ((..(((....)))..)), for which, in series [1], the folding enthalpy is -7.42 kcal/mol. Also, the Tm in series [2] amounted to 40.3 °C.

For the sequence GCCCCGCGAAAGCGGCGC ((.((((....)))).)), in series [1], the folding enthalpy was -16.6 kcal/mol. In addition, the Tm in series [2] was found to be 59.7 °C.

On to GCCCCGCGAAAGCTGCGC ((.(.((....)).).)), for which, in series [1], the folding enthalpy is -13.6 kcal/mol. In series [2], the Tm worked out at 36.6 °C.
